According to ChEMBL document CHEMBL4033777, “Next-Generation Hypoxic Cell Radiosensitizers: Nitroimidazole Alkylsulfonamides” (J Med Chem, 2018):
Converted amounts (≈) assume the structure as drawn.

Key:
[1] = system: HCT-116; assay: Hypoxic cytotoxicity ratio of IC50 for human HCT116 cells under oxic condition to IC50 for human HCT116 cells under anoxic condition
How it was run: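 HCT116 cells, 700 per well and attached 2 h, got a 4 h exposure to 3-fold serial dilutions (<1% DMSO) under air or in a Pd-catalyst anaerobic chamber with pre-equilibrated medium. Cells were washed, regrown 5 days, and stained with sulforhodamine B to give IC50. HCR = oxic IC50 / anoxic IC50.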

[2] = system: HCT-116; assay: Cytotoxicity against human HCT116 cells at anoxic IC50 incubated for 1 hr at 21 degC by clonogenic survival assay; conditions: hct-116, 1 h
[3] = system: HCT-116; assay: (§1) Hypoxia radiosensitization activity in human HCT116 cells assessed as survival ratio by measuring ratio of cell survival with 15 Gy radiation in absence to presence of compound at anoxic IC50 preincubated for 1 hr followed by 15 Gy irradiation measured after 10 days by methylene blue staining-based cell counting method; assay type: functional
How it was run: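 Anoxic HCT116 cells were seeded at 10^5/well and treated at the anoxic IC50 concentration for 1 h at room temperature. They were irradiated with 15 Gy (60Co, ~2 Gy/min) in a sealed steel box, then plated clonogenically. Colonies of >50 cells were counted […]. SR15 = survival with radiation / survival with drug + radiation.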

[4] = system: HCT-116; assay: Cytotoxicity against human HCT116 cells incubated for 4 hrs under aerobic condition measured after 5 days by sulforhodamine B assay; assay type: cell-based
How it was run: (§2)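 STR-authenticated, mycoplasma-free HCT116 cells in αMEM + 5% FCS were seeded at 700 cells/well and allowed 2 h to attach. Drug was added from DMSO stocks (<1% DMSO) in serial 3-fold dilutions for 4 h, oxic or anoxic (Pd-catalyst anaerobic chamber, medium pre-equilibrated ≥3 days). After washing, cells regrew for 5 days before SRB staining and IC50 determination.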

[5] = Solubility of the compound in alphaMEM containing 5% FCS and 1% DMSO by HPLC analysis; assay type: physicochemical
How it was run: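 Saturated drug solutions were incubated at 37 °C in αMEM with 5% FCS and 1% DMSO. Dissolved drug was quantified by HPLC.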

[6] = system: HCT-116; assay: Cytotoxicity against human HCT116 cells incubated for 4 hrs under anaerobic condition measured after 5 days by sulforhodamine B assay; assay type: functional, cell-based; how it was run: as §2
[7] = system: HCT-116; assay: as §1, with “with” for “with 15 Gy”, “0.08 mM” for “anoxic IC50”, “6 to 29” for “15”; assay type: functional
[8] = system: HCT-116; assay: as §1, with “with” for “with 15 Gy”, “0.08 mM” for “anoxic IC50”, “6 to 29” for “15”, “method relative to misonidazole” for “method”; assay type: functional
[9] = system: HCT-116; assay: as §1, with “with” for “with 15 Gy”, “0.68 mM” for “anoxic IC50”, “6 to 29” for “15”; assay type: functional
[10] = system: HCT-116; assay: as §1, with “with” for “with 15 Gy”, “0.68 mM” for “anoxic IC50”, “6 to 29” for “15”, “method relative to misonidazole” for “method”; assay type: functional
[11] = system: HCT-116; assay: (§3) Hypoxia radiosensitization activity in human HCT116 cells assessed as sensitizer enhancement ratio by measuring ratio of radiation dose for 1% survival in absence to presence of compound at 0.68 mM preincubated for 1 hr followed by irradiation measured after 10 days by methylene blue staining-based cell counting method relative to misonidazole; assay type: functional
[12] = system: HCT-116; assay: as §3, with “method” for “method relative to misonidazole”; assay type: functional
[13] = system: HCT-116; assay: as §3, with “2.1” for “0.68”; assay type: functional
[14] = system: HCT-116; assay: as §1, with “with” for “with 15 Gy”, “2.1 mM” for “anoxic IC50”, “6 to 29” for “15”; assay type: functional
[15] = system: HCT-116; assay: as §3, with “2.1” for “0.68”, “method” for “method relative to misonidazole”; assay type: functional
[16] = Electrophilicity of the compound in pH 7 phosphate buffer assessed as one-electron reduction potential
How it was run: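 The one-electron reduction potential was set by pulse radiolysis equilibria at pH 7.0 (2.5 mM phosphate), established within 20 µs against benzylviologen, methylviologen or triquat. ΔE came from equilibrium constants via the Nernst equation, at three concentration ratios and 22 ± 2 °C.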

[17] = system: Plasma; assay: Cmax in plasma of NIH-III mouse xenografted with human HCT116 cells at 2.20 mmol/kg, iv administered as single dose by HPLC analysis; assay type: ADME, organism-based; parameters: dose 2.2 mmol/kg, route intravenous; conditions: in vivo
How it was run: (§4)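 Female NIH-III mice bearing subcutaneous HCT116 xenografts (10^6 cells inoculated). At ca. 300 mm3 tumor size, a single i.v. dose was given at the MAD or 75% of the MTD. Vehicle was 0.9% saline with 1% DMSO, or saline with 2 molar equivalents NaHCO3 for phosphate prodrugs. Plasma and tumor were sampled at multiple times by cardiac puncture and excision, assayed by HPLC, and analysed noncompartmentally.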

[18] = system: Mus musculus; assay: Toxicity in NIH-III mouse xenografted with human HCT116 cells assessed as change in body weight with 12.5 Gy radiation at 2.20 mmol/kg, iv administered as single dose; conditions: in vivo
[19] = Cmax in tumor of NIH-III mouse xenografted with human HCT116 cells at 2.20 mmol/kg, iv administered as single dose by HPLC analysis; assay type: ADME, organism-based, Neoplasm; parameters: dose 2.2 mmol/kg, route intravenous; conditions: in vivo; how it was run: as §4
[20] = system: Mus musculus; assay: Drug level in NIH-III mouse assessed as maximum achievable dose at 10 ml/kg, iv; assay type: ADME; conditions: in vivo
How it was run: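 Non-tumor-bearing female NIH-III mice (~20 g) received freshly prepared solutions i.v. at 10 mL/kg in 0.9% saline with 1% DMSO, or saline with 2 molar equivalents NaHCO3 for phosphate prodrugs. MAD was the maximum dose that dissolved in the injection volume.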

[21] = system: HCT-116; assay: In vivo hypoxia radiosensitization activity in human HCT116 cells xenografted in NIH-III mouse assessed as survival ratio by measuring ratio of cell survival with 12.5 Gy radiation in absence to presence of compound at 2.20 mmol/kg, iv pretreated as single dose for 10 mins followed by irradiation measured after 18 hrs by excision assay; assay type: functional
[22] = Tmax in plasma of NIH-III mouse xenografted with human HCT116 cells at 2.20 mmol/kg, iv administered as single dose by HPLC analysis; assay type: ADME, organism-based; conditions: 2.2 mmol/kg
How it was run: (§5)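 Female NIH-III mice bearing subcutaneous HCT116 tumors (10^6 cells; ~300 mm3) got a single i.v. dose at the MAD or 75% of the MTD. Vehicle was saline with 1% DMSO, or saline with 2 equivalents of NaHCO3 for the phosphates. Plasma and tumor were sampled at multiple times by cardiac puncture and excision, drug was measured by HPLC, and Tmax came from noncompartmental analysis.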

[23] = Tmax in tumor of NIH-III mouse xenografted with human HCT116 cells at 2.20 mmol/kg, iv administered as single dose by HPLC analysis; assay type: ADME, organism-based, Neoplasm; conditions: 2.2 mmol/kg; how it was run: as §5
[24] = system: HCT-116; assay: as §1, with “with” for “with 15 Gy”, “0.11 mM” for “anoxic IC50”, “6 to 29” for “15”; assay type: functional
[25] = system: HCT-116; assay: as §1, with “with” for “with 15 Gy”, “0.11 mM” for “anoxic IC50”, “6 to 29” for “15”, “method relative to misonidazole” for “method”; assay type: functional
[26] = system: HCT-116; assay: as §3, with “0.08” for “0.68”, “method” for “method relative to misonidazole”; assay type: functional
[27] = system: HCT-116; assay: as §3, with “0.08” for “0.68”; assay type: functional

| solubility [5] [mM] | SMILES | Ratio IC50 [1] | Activity [2] | Ratio [3] | IC50 [6] [µM] | also measured |
| --- | --- | --- | --- | --- | --- | --- |
| 46.5 (≈ 16.1 mg/mL) | Cc1ncc([N+](=O)[O-])n1CCS(=O)(=O)N1CCC(N(C)C)CC1 | 2.9 | Non-Toxic | 12 | 700 | Ratio [9]: 25; fold change (FC) [10]: 2.3; fold change (FC) [11]: 1.15; Ratio [12]: 1.67 |
| 59.4 (≈ 16.5 mg/mL) | COCCNS(=O)(=O)CCn1ccnc1[N+](=O)[O-] | 5 | Non-Toxic | 6.4 | 400 | IC50 [4]: 380 to 4800 µM; Activity [16]: -391 mV |
| 14.5 (≈ 4.6 mg/mL) | Cc1ncc([N+](=O)[O-])n1CCS(=O)(=O)N1CCN(C)CC1 | 0.6 | Non-Toxic | 1.8 | 1600 |  |
| 59.3 (≈ 15.7 mg/mL) | O=C(O)CNS(=O)(=O)Cn1ccnc1[N+](=O)[O-] | 10 | Non-Toxic | 4 | 900 | IC50 [4]: 380 to 4800 µM |
| 44.1 (≈ 15.3 mg/mL) | Cc1ncc([N+](=O)[O-])n1CCS(=O)(=O)NCCN1CCOCC1 | 1.4 | Non-Toxic | 2.71 | 800 |  |
| 2.77 (≈ 0.843 mg/mL) | Cc1ncc([N+](=O)[O-])n1CCS(=O)(=O)N1CCOCC1 | 1.5 | Non-Toxic | 1.33 | 38 |  |
| > 100 | O=[N+]([O-])c1cn(CCS(=O)(=O)NCCO)cn1 | 1 | Non-Toxic | 6.3 | 10900 |  |
| 17 (≈ 5.21 mg/mL) | COCCCNS(=O)(=O)CCn1c([N+](=O)[O-])cnc1C | 1.2 | Non-Toxic | 5 | 3700 |  |
| > 49.3 | Cc1ncc([N+](=O)[O-])n1CCS(=O)(=O)NCCO | 1.3 | Non-Toxic | 3.4 | 400 | Ratio [9]: 1.616; fold change (FC) [10]: 0.36; fold change (FC) [11]: 0.82; Ratio [12]: 1.176 |
| 72.1 (≈ 20.1 mg/mL) | O=C(O)CCNS(=O)(=O)Cn1ccnc1[N+](=O)[O-] | 1 | Non-Toxic | 2 | 4400 | IC50 [4]: 380 to 4800 µM |
| 45.7 (≈ 15.2 mg/mL) | CCN(CC)CCNS(=O)(=O)CCn1c([N+](=O)[O-])cnc1C | 2 | Non-Toxic | 9 | 1300 |  |
| > 53.8 | Cc1ncc([N+](=O)[O-])n1CCS(=O)(=O)NCCCN(C)C | 3 | Non-Toxic | 8 | 1200 |  |
| 450 (≈ 144 mg/mL) | O=[N+]([O-])c1nccn1CS(=O)(=O)NCCN1CCOCC1 | 50 | Non-Toxic | 10.5 | 80 | Ratio [7]: 3.9; Ratio [26]: 1.28; fold change (FC) [27]: 0.89; IC50 [4]: 380 to 4800 µM; fold change (FC) [8]: 0.51 |
| > 100 | COCC(O)Cn1ccnc1[N+](=O)[O-] (configuration not stated) [MISONIDAZOLE] | >62.44 | Non-Toxic | 7.1 | 530 | Activity [16]: -389 mV |
| 16 (≈ 4.45 mg/mL) | COCCNS(=O)(=O)CCn1cnc([N+](=O)[O-])c1 |  | Non-Toxic | 9 | > 5300 | Activity [16]: -538 mV |

The remaining lines, values behind:

| SMILES | solubility [5] [mM] | Ratio IC50 [1] | Activity [2] | Ratio [3] | IC50 [6] [µM] | also measured |
| --- | --- | --- | --- | --- | --- | --- |
| O=[N+]([O-])c1nccn1CS(=O)(=O)NCCN1CCCC1 | 16.1 (≈ 4.88 mg/mL) | 96 | Non-Toxic | 1.7 | 11 | IC50 [4]: 380 to 4800 µM |
| COCCNS(=O)(=O)Cn1ccnc1[N+](=O)[O-] |  |  | Non-Toxic |  |  | Ratio [7]: 2.9; IC50 [4]: 380 to 4800 µM; fold change (FC) [8]: 0.78 |
| O=[N+]([O-])c1cncn1CS(=O)(=O)NCCN1CCOCC1 |  | 1.4 | Non-Toxic | 60 | 2100 | fold change (FC) [13]: 1.01; Ratio [14]: 8.2; Ratio [15]: 1.43 |
| O=[N+]([O-])c1cncn1CS(=O)(=O)NCCOP(=O)(O)O |  |  |  |  |  | Cmax [17]: 1100 µM; Activity [18]: Non-Toxic; Cmax [19]: 140 µM; Drug uptake [20]: 2.2 mmol/kg; Ratio [21]: 13; Tmax [22]: 10 min; Tmax [23]: 30 min |
| O=[N+]([O-])c1cn(CS(=O)(=O)NCCN2CCOCC2)cn1 |  | 1.3 | Non-Toxic | 7 | 3300 |  |
| O=[N+]([O-])c1nccn1CCS(=O)(=O)NCCOP(=O)(O)O |  |  |  |  |  | Cmax [17]: 1140 µM; Cmax [19]: 390 µM; Drug uptake [20]: 2.2 mmol/kg; Ratio [21]: 2.9; Tmax [22]: 10 min; Tmax [23]: 10 min |
| O=[N+]([O-])c1cncn1CCS(=O)(=O)NCCOP(=O)(O)O |  |  |  |  |  | Drug uptake [20]: 2.2 mmol/kg; Ratio [21]: 2.6 |
| COCCNS(=O)(=O)Cn1cncc1[N+](=O)[O-] |  |  | Non-Toxic |  |  | Ratio [24]: 1.9; fold change (FC) [25]: 0.44 |
| O=[N+]([O-])c1cn(CS(=O)(=O)NCCO)cn1 |  | <0.5 |  |  | > 6000 |  |
| O=[N+]([O-])c1nccn1CS(=O)(=O)NCCOP(=O)(O)O | 185 (≈ 61.1 mg/mL) |  |  |  |  | Cmax [17]: 900 µM; Activity [18]: Non-Toxic; Cmax [19]: 320 µM; Drug uptake [20]: 2.2 mmol/kg; Ratio [21]: 10; Tmax [22]: 10 min; Tmax [23]: 10 min |
